Data: ChEMBL document CHEMBL3232799, “Design, synthesis and biological evaluation of new 5-nitro benzimidazole derivatives as AT1 antagonists with anti-hypertension activities” (Bioorg Med Chem, 2014)
Activity calls are given as the source filed them. No cut-off for these calls is given here.

Assays:
[1] = Displacement of [125I]-angiotensin 2 from angiotensin AT1 receptor in VSMC of Sprague-Dawley rat thoracic aorta after 60 mins by gamma-counting; assay type: tissue-based
Outline: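 VSMCs explant-cultured from SD rat thoracic aorta (collagenase digestion, DMEM + 15% FBS), passages 3-7. Cells incubated with 0.1 nM 125I-angiotensin II plus compound (final 1e-6 to 1e-12 M), 60 min, 37°C. Nonspecific binding defined with 1 µM AII. Cells washed with PBS, lysed in 0.1 M NaOH, gamma-counted. IC50 from regression of displacement curves; Ki = IC50/(1+[L]/Kd).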

Rattus norvegicus [2] = test: Antihypertensive activity in spontaneous hypersensitive […] rat model assessed as reduction of blood pressure at <5 to 10 mg/kg, po measured for 1 to 24 hrs; assay type: functional, organism-based; design: dose 10 mg/kg
Outline: (§1)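 Spontaneously hypertensive rats (250-300 g), randomized into groups of 10. Compound suspended in 0.5% sodium carboxymethyl cellulose, oral dosing at 5 and 10 mg/kg; vehicle-only negative control and losartan 10 mg/kg positive control. Mean blood pressure recorded under sodium pentobarbital anesthesia (40 mg/kg, i.p.). Significance versus control at p < 0.05 or 0.01.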

Rattus norvegicus [3] = test: Antihypertensive activity in renal hypersensitive Sprague-Dawley rat model assessed as reduction of blood pressure at 5 to 10 mg/kg, po measured for 1 to 24 hrs; assay type: functional, organism-based
Outline: (§2)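 Renal hypertension induced in Sprague-Dawley rats (250-350 g) by complete ligation of the left renal artery under sodium pentobarbital (40 mg/kg); rats with SBP above 160 mmHg used. Groups of 10. Compound suspended in 0.5% sodium carboxymethyl cellulose and given orally at 5 and 10 mg/kg; vehicle control and losartan 10 mg/kg. Mean blood pressure measured under pentobarbital (40 mg/kg, i.p.) anesthesia.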

Rattus norvegicus [4] = test: Antihypertensive activity in spontaneous hypersensitive […] rat model assessed as reduction of blood pressure at 10 mg/kg, po measured for 1 to 24 hrs; assay type: functional; outline: as §1
Rattus norvegicus [5] = test: Antihypertensive activity in renal hypersensitive Sprague-Dawley rat model assessed as reduction of blood pressure at 10 mg/kg, po measured for 1 to 24 hrs; assay type: functional, organism-based; design: dose 10 mg/kg; outline: as §2
Rattus norvegicus [6] = test: Antihypertensive activity in spontaneous hypersensitive […] rat model assessed as reduction of blood pressure at 5 mg/kg, po measured after 4 to 5 hrs; assay type: functional; outline: as §1
Rattus norvegicus [7] = test: Antihypertensive activity in spontaneous hypersensitive […] rat model assessed as reduction of blood pressure at 10 mg/kg, po measured after 4 to 5 hrs; assay type: functional; outline: as §1
Rattus norvegicus [8] = test: Antihypertensive activity in spontaneous hypersensitive […] rat model assessed as duration of reduction of blood pressure at 5 to 10 mg/kg, po; assay type: functional; conditions: dose mg/kg 5-10; outline: as §1

Structure (SMILES)	IC50 [1] [nM]	Ki [1] [nM]	Activity (Rattus norvegicus [2])	Activity (Rattus norvegicus [3])	Activity (Rattus norvegicus [4]) [mmHg]	Activity (Rattus norvegicus [5])	Activity (Rattus norvegicus [6]) [mmHg]	Activity (Rattus norvegicus [7]) [mmHg]	Time (Rattus norvegicus [8]) [h]
CCCCCc1nc2cc([N+](=O)[O-])ccc2n1Cc1cccc2c1ccn2-c1ccccc1C(=O)O	15.7	13.4	inactive	inactive	–	–	–	–	–
CCCCc1nc(Cl)c(CO)n1Cc1ccc(-c2ccccc2-c2nnn[nH]2)cc1 [LOSARTAN]	3.54	2.53	–	–	31	Active	–	–	–
CCCCc1nc2cc([N+](=O)[O-])ccc2n1Cc1ccc2c(ccn2-c2ccccc2C(=O)O)c1	5.11	4.89	–	–	32	Active	–	–	–
CCCc1nc2cc([N+](=O)[O-])ccc2n1Cc1cccc2c1ccn2-c1ccccc1C(=O)O	5.43	4.23	inactive	inactive	–	–	–	–	–
CCCc1nc2cc([N+](=O)[O-])ccc2n1Cc1ccc2c(ccn2-c2ccccc2C(=O)O)c1	3.32	2.22	–	–	28	Active	–	–	–
CCc1nc2cc([N+](=O)[O-])ccc2n1Cc1cccc2c1ccn2-c1ccccc1C(=O)O	4.12	3.04	–	–	30	Active	–	–	–
CCCCc1nc2cc([N+](=O)[O-])ccc2n1Cc1cccc2c1ccn2-c1ccccc1C(=O)O	1.03	0.97	–	Active	–	–	30	41	24
